Columns and labels:
[1] = system: Plasmodium berghei; assay: (§1) In vivo effective dose for antimalarial activity by intraperitoneal dose; assay type: functional; conditions: ip
Summary of the method: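 P. berghei-infected mice, five per group. Test agents were prepared at various concentrations in distilled water or olive oil and given intraperitoneally once daily on days 0–3. Parasitemia was measured on day 4, the day after the last dose, and effective doses were derived by a previously reported protocol.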

[2] = Selectivity ratio between cytotoxicity to antimalarial activity was determined; assay type: functional
[3] = system: Plasmodium berghei; assay: as §1; assay type: functional; conditions: ip; remark: listed apart in the source
Summary of the method: (§2)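 Mice infected with P. berghei were dosed intraperitoneally or orally, in groups of five, once daily on days 0–3. Compounds were given at various concentrations in distilled water or olive oil. Parasitemia was measured on day 4, the day after the last dose. ED50 and ED90 were derived by a previously reported protocol.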

[4] = system: Plasmodium falciparum; assay: In vitro antimalarial activity against Plasmodium falciparum FCR3; assay type: functional, organism-based
[5] = system: FM3A; assay: Cytotoxicity against FM3A mouse mammary cells; assay type: functional, cell-based
[6] = system: Plasmodium berghei; assay: In vivo effective dose for antimalarial activity by peroral dose; assay type: functional; conditions: po; summary of the method: as §2
[7] = system: Plasmodium berghei; assay: In vivo antimalarial activity at >100mg/kg intraperitoneal dose; assay type: functional

Structure (SMILES) | ED50 [1] | Ratio [2] | ED90 [3] | EC50 [4] | EC50 [5] | ED50 [6] | ED90 [6] | Inhibition [7]
CC1(C)[C@@H](n2cnc3ccccc3c2=O)C(=O)C[C@@H]2[C@@H](O)CCCN21 | 2.5 mg/kg | 238 | 6.6 mg/kg | – | – | – | – | –
O=C(C[C@H]1NCCC[C@@H]1O)Cn1c(=O)[nH]c2ccccc2c1=O | – | >13 | – | 6600 nM | > 85000 nM | – | – | –
O=C(C[C@H]1NC(=O)CC[C@@H]1O)Cn1cnc2ccccc2c1=O | – | – | – | > 52000 nM | > 52000 nM | – | – | –
O=c1c2cc(O)ccc2ncn1CC1(O)C[C@@H]2NCCC[C@@H]2O1 (stereo not given in full) | 6 mg/kg | 10741 | 37 mg/kg | 0.27 nM | 29000 nM | – | – | –
O=C(C[C@H]1NCCC[C@@H]1O)Cn1cnc2ccc(O)cc2c1=O | 0.6 mg/kg | 123 | 5.2 mg/kg | 2.2 nM | 270 nM | 15 mg/kg | 27 mg/kg | –
O=c1c2ccccc2ncn1CC1(O)C[C@@H]2NCC[C@H](O)[C@@H]2O1 (stereo not given in full) | – | 167 | – | 150 nM | 250 nM | – | – | –
O=C(C[C@H]1NCC[C@H](O)[C@@H]1O)Cn1cnc2ccccc2c1=O | 2.4 mg/kg | 1636 | 8.3 mg/kg | 22 nM | 36000 nM | 8 mg/kg | 23 mg/kg | –
O=C(C[C@@H]1NCCC[C@H]1O)Cn1cnc2ccccc2c1=O (single isomer, unassigned) [FEBRIFUGINE] | 0.3 mg/kg | 243 | 1.5 mg/kg | – | – | – | – | –
C[C@@H]1CC[C@H]2[C@@H](C)C(=O)O[C@@H]3O[C@@]4(C)CC[C@@H]1[C@]32OO4 [ARTEMISININ] | 2 mg/kg | 1000 | 3.3 mg/kg | – | – | 3 mg/kg | 8 mg/kg | –
CCN(CC)CCCC(C)Nc1ccnc2cc(Cl)ccc12 (stereo not given) [CHLOROQUINE] | 5.4 mg/kg | – | 13 mg/kg | – | – | 32 mg/kg | 89 mg/kg | –
O=c1c2ccccc2ncn1CC1(O)C[C@@H]2NCCC[C@@H]2O1 (stereo not given in full) [ISOFEBRIFUGINE] | 79 mg/kg | 53 | – | – | – | – | – | 70%

Source: ChEMBL document CHEMBL1145118, “Metabolites of febrifugine and its synthetic analogue by mouse liver S9 and their antimalarial activity against Plasmodium malaria parasite” (J Med Chem, 2003)
